Source: ChEMBL document CHEMBL1152982, “Synthetic analogue of rocaglaol displays a potent and selective cytotoxicity in cancer cells: involvement of apoptosis inducing factor and caspase-12” (J Med Chem, 2009)
The source made the active and inactive calls. No cut-off for these calls is given here. Residues, ends and D or L forms follow the SMILES beside them. *: point of attachment. Cbz = O=C(OCc1ccccc1)*; CH2F = FC*

Tests used:
[1] = test system: HL-60; test: Inhibition of chymotrypsin-like activity of proteasome in human HL60 cells at 100 nM
Outline: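 Lysates of HL60 cells treated with compound; chymotrypsin-like proteasome activity of the lysate measured in vitro.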

[2] = test system: MCF7; test: Cytotoxicity against human MCF7 cells expressing P-glycoprotein after 72 hrs by MTS assay; format: functional, cell-based
Outline: (§1)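 Human cancer lines treated for 72 h and proliferation/viability read by MTS assay; dose-response curves in duplicate with IC50 taken from the curves; MCF7R is the P-gp (MDR1)-expressing resistant line.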

[3] = test system: HCT-15; test: Cytotoxicity against human HCT15 cells after 72 hrs by MTS assay; format: functional, cell-based; outline: as §1
[4] = test system: MCF7; test: Cytotoxicity against human MCF7 cells after 72 hrs by MTS assay; format: functional, cell-based; outline: as §1
[5] = test system: KB; test: Cytotoxicity against human KB cells after 72 hrs by MTS assay; format: functional, cell-based; outline: as §1
[6] = test system: HL-60; test: Cytotoxicity against human HL60 cells after 72 hrs by MTS assay; format: functional, cell-based; settings: HL-60, 72 h
Outline: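 HL60 cells exposed to compound for 72 h; proliferation/viability read by MTS assay. IC50 taken from dose-response curves run in duplicate.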

[7] = test system: HCT-116; test: Cytotoxicity against human HCT116 cells after 72 hrs by MTS assay; format: functional, cell-based; settings: HCT-116, 72 h; outline: as §1
[8] = test system: HepG2; test: Cytotoxicity against human HepG2 cells after 72 hrs by MTS assay; format: functional, cell-based; outline: as §1
[9] = Inhibition of cap-dependent […] of firefly luciferase in mouse Krebs2 cell extract; format: functional, cell-free
[10] = test system: HL-60; test: Cytotoxicity against human HL60 cells; format: functional, cell-based
[11] = target: ATP-dependent translocase ABCB1 (Homo sapiens, UniProt P08183); test: Inhibition of P-glycoprotein expressing human MCF7 cells assessed as change in rhodamine 123 efflux at 0.1 to 1 uM; format: cell-based
Sequence of ATP-dependent translocase ABCB1 (P08183 whole entry): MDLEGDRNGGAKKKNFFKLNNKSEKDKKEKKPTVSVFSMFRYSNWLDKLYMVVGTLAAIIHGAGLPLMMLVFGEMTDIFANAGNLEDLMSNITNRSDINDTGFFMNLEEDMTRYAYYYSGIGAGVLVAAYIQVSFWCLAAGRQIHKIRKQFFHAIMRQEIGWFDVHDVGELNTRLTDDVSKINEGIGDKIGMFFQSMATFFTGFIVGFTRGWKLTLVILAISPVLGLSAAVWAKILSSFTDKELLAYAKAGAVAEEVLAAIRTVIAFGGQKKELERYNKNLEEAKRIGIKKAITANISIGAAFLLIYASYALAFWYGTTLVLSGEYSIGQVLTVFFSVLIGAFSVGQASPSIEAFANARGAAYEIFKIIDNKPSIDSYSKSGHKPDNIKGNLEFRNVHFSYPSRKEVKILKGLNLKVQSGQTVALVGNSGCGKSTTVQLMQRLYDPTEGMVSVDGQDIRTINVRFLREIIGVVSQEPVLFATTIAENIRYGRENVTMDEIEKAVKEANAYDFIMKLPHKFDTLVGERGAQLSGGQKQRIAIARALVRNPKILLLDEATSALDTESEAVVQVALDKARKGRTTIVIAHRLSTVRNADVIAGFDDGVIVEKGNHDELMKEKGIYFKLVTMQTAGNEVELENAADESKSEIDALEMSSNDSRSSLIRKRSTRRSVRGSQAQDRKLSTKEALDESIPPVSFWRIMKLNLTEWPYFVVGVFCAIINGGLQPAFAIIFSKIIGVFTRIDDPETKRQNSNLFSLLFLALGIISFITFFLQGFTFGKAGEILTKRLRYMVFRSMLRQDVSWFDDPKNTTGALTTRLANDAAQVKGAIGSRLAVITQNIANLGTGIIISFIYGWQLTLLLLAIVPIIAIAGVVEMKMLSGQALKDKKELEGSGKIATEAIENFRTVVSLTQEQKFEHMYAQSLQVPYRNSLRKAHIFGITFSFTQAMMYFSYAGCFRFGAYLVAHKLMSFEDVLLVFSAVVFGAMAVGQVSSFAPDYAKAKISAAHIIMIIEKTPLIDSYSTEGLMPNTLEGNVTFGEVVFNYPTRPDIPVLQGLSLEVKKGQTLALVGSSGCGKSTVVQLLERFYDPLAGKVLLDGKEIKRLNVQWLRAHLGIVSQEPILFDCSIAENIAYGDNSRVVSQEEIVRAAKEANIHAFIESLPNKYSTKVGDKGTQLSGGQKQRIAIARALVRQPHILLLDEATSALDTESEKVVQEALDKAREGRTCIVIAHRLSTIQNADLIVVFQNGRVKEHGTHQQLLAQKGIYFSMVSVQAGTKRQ

[12] = test system: HL-60; test: Antiproliferative activity against human HL60 cells at 50 nM in presence of […] inhibitor 3-methyladenine; format: functional, cell-based
Outline: (§2)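 HL60 cells exposed for 72 h, with or without co-treatment with Z-VAD-FMK (50 μM), necrostatin-1 (50 μM) or 3-methyladenine (2 mM). Antiproliferative effect was compared against vehicle.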

[13] = test system: HL-60; test: Antiproliferative activity against human HL60 cells at 50 nM in presence of caspase inhibitor Z-VAD-FMK; format: functional, cell-based; outline: as §2
[14] = test system: HL-60; test: Cell cycle arrest in human HL60 cells assessed as accumulation of cells in G2/M phase at 200 nM after 48 hrs by FACS analysis; format: functional, cell-based
Outline: (§3)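 HL60 cells treated for 48 h; vehicle control 1% DMSO, doxorubicin as positive control. Propidium iodide staining, DNA content by flow cytometry giving cell-cycle distribution (G2/M, G0-G1 peaks); n = 4, each sample in duplicate.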

[15] = test system: HL-60; test: Antiproliferative activity against human HL60 cells at 50 nM in presence of […] inhibitor necrostatin 1; format: functional, cell-based; outline: as §2
[16] = test system: HL-60; test: Cell cycle arrest in human HL60 cells assessed as accumulation of cells in G2/M phase at 20 nM after 48 hrs by FACS analysis; format: functional, cell-based; outline: as §3
[17] = test system: HL-60; test: Induction of apoptosis in human HL60 cells assessed as caspase 3/7-mediated DEVD-AMC substrate cleavage at 1 to 1000 nM after 48 hrs by spectroscopy; format: functional, cell-based
Outline: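 HL60 cells treated 48 h, doxorubicin as positive control; whole-cell extracts incubated with DEVD-AMC, fluorescence release followed over time; rate from slope of linear phase, expressed as fold-activation over DMSO-treated control.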

[18] = test system: HepG2; test: Enhancement of doxorubicin-induced cytotoxicity against human HepG2 cells after 72 hrs by MTS assay; format: functional, cell-based
Outline: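 HepG2 cells given the test agent alone or together with 150 nM doxorubicin for 72 h; proliferation by MTS assay; duplicate experiments, n = 3.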

[19] = test system: HL-60; test: Cell cycle arrest in human HL60 cells assessed as increase in G0/G1 peak at 20 nM after 48 hrs by FACS analysis; format: functional, cell-based; outline: as §3
[20] = test system: H9c2; test: Induction of apoptosis in rat H9c2 cells at 0.5 to 50 nM after 24 hrs by FACS analysis; format: cell-based; settings: h9c2, 24 h, 0.05 µM
Outline: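 Rat H9c2 cardiomyoblasts treated 24 h (0.5-50 nM) or 24, 48 and 72 h (20 nM) versus vehicle; annexin V plus propidium iodide labeling and FACS for apoptosis; viability in parallel by MTS; doxorubicin 1 μM as positive control.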

[21] = test system: HL-60; test: Cell cycle arrest in human HL60 cells assessed as increase in G0/G1 peak at 200 nM after 48 hrs by FACS analysis; format: functional, cell-based; outline: as §3
[22] = test system: HL-60; test: Inhibition of proteasome activity in human HL60 cells at 20 to 200 nM; format: subcellular
Outline: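 Lysates of HL60 cells incubated with compound; in vitro chymotrypsin-like and trypsin-like proteasome activities measured with fluorogenic AMC substrates (LLVY-AMC, RLR-AMC).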

[23] = test system: HeLa; test: Binding affinity to eIF4A in human HeLa cell extract by agarose pulldown assay; format: cell-free
[24] = test system: H9c2; test: Induction of apoptosis in rat H9c2 cells at 1 uM after 24 hrs by FACS analysis; format: cell-based; settings: h9c2, 24 h
Outline: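 Rat H9c2 cardiomyoblasts treated 24 h with compound or vehicle. Cells labeled with annexin V and propidium iodide and analyzed by FACS for apoptosis.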

[25] = test system: HL-60; test: Induction of apoptosis in human HL60 cells assessed as increase in caspase 3/7-mediated at 1 uM after 48 hrs measured by spectroscopy; format: functional
Outline: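 HL60 cells treated 48 h. Whole-cell extracts tested for cleavage of the caspase-3 substrate DEVD-AMC, with fluorescence release read spectroscopically. Rates taken from the slope of the linear time course and expressed as fold-activation over the DMSO-treated control.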

[26] = Drug localization in endoplasmic reticulum of human HeLa cells after 2 hrs by ER tracker; format: ADME, cell-based
Outline: (§4)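 Live HeLa cells incubated with 50 μM fluorescent probe for 2 h, then 15 min with 1 μM organelle dye: Mito-Tracker Red (mitochondria), ER-tracker red (endoplasmic reticulum), or BODIPY 558/568 brefeldin A (ER plus Golgi). Localization judged by overlap of probe and dye signals in merged confocal images.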

[27] = Drug localization in mitochondria of human HeLa cells after 2 hrs by Mito-Tracker Red dye
[28] = Drug localization in golgi apparatus of human HeLa cells after 2 hrs by Brefeldin tracker; format: ADME, cell-based; outline: as §4
[29] = Drug localization in mitochondria of human HeLa cells at 50 uM after 2 hrs by Mito-Tracker Red dye; format: ADME; outline: as §4
[30] = Drug localization in endoplasmic reticulum of human HeLa cells at 50 uM after 2 hrs by ER tracker; format: ADME, cell-based; outline: as §4
[31] = Homo sapiens, HCT-15, 72 h, read-out: IC50
[32] = Homo sapiens, MCF7, 72 h, read-out: IC50
[33] = Homo sapiens, HepG2, 72 h, read-out: IC50

SMILES: CC(C)C[C@H](NC(=O)[C@H](Cc1ccccc1)NC(=O)c1cnccn1)B(O)O
- Activity [1]: Active

SMILES: CC[C@]1(O)C[C@@H]2CN(CCc3c([nH]c4ccccc34)[C@@](C(=O)OC)(c3cc4c(cc3OC)N(C)[C@H]3[C@@](O)(C(=O)OC)[C@H](OC(C)=O)[C@]5(CC)C=CCN6CC[C@]43[C@@H]65)C2)C1 [VINBLASTINE]
- IC50 ([2]; mcf7): Not Active
- IC50 [3, 31]: 10 nM
- IC50 [4, 32]: 4.6 nM
- IC50 [5]: 0.8 nM
- IC50 [6]: 1 nM
- IC50 [7]: 1.3 nM
- IC50 ([8]; hepg2): Not Active

SMILES: COC(=O)[C@H]1[C@@H](OC=O)[C@@]2(O)c3c(OC)cc(OC)cc3O[C@@]2(c2ccc(OC)cc2)[C@@H]1c1ccccc1
- IC50 [9]: 3000 nM

SMILES: COC(=O)C[C@H](NC(=O)[C@H](C)NC(=O)[C@@H](NC(=O)[C@H](C)NC(=O)OCc1ccccc1)[C@@H](C)O)C(=O)CF (Cbz-ATAD(OMe)-CH2F)
- Activity [10]: Active

SMILES: COc1cc(OC)c2c(c1)O[C@@]1(c3ccccc3)[C@H](c3ccccc3)C[C@@H](O)[C@@]21O
- Activity [11]: Not Active
- IC50 [2, 32]: 10000 nM
- IC50 [3, 31]: 8000 nM
- IC50 [4, 32]: 10000 nM
- IC50 [5]: 2500 nM
- IC50 [6]: 6000 nM
- IC50 [7]: 6000 nM
- IC50 [8, 33]: > 10000 nM

SMILES: CC[C@@]1(O)C(=O)OCc2c1cc1n(c2=O)Cc2cc3ccccc3nc2-1 [CAMPTOTHECIN]
- IC50 [2, 32]: 3 nM
- IC50 [3, 31]: 3 nM
- IC50 [4, 32]: 10 nM
- IC50 [5]: 38 nM
- IC50 [6]: 6 nM
- IC50 [7]: 2 nM
- IC50 [8, 33]: 455 nM

SMILES: COc1ccc([C@@]23Oc4cc(OC)cc(OC)c4[C@]2(O)[C@H](O)C[C@H]3c2ccccc2)cc1 (racemic) [ROCAGLAOL]
- Activity [12]: inactive
- Activity [11]: Not Active
- IC50 [2, 32]: 4 nM
- IC50 [3, 31]: 6 nM
- Activity [13]: inactive
- IC50 [4, 32]: 4 nM
- IC50 [5]: 2 nM
- Activity [14]: Active
- Activity [15]: inactive
- IC50 [6]: 3 nM
- Activity [16]: Active
- IC50 [7]: 6 nM
- Activity [17]: inactive
- Activity [18]: Active
- Activity [19]: Active
- IC50 [8, 33]: 70 nM
- Activity [20]: Not Active
- Activity [21]: Active
- Activity [22]: inactive

SMILES: COc1cc(OC)c2c(c1)O[C@@]1(c3ccc(Br)cc3)[C@H](c3ccccc3)[C@@H](C(=O)NCCOCCOCCOCCOCCOCCOCN)[C@@H](O)[C@@]21O
- Activity [23]: inactive

SMILES: COc1cccc2c1C(=O)c1c(O)c3c(c(O)c1C2=O)C[C@@](O)(C(=O)CO)C[C@@H]3O[C@H]1C[C@H](N)[C@H](O)[C@H](C)O1 [DOXORUBICIN]
- IC50 [2, 32]: 58 nM
- IC50 [3, 31]: 81 nM
- IC50 [4, 32]: 12 nM
- IC50 [5]: 1 nM
- IC50 [6]: 13 nM
- Activity [16]: Active
- IC50 [7]: 6 nM
- IC50 [8, 33]: 240 nM
- fold change (FC) [24]: 3
- fold change (FC) [25]: 14

SMILES: COc1ccc([C@@H]2C[C@@H](O)[C@@]3(O)c4c(OC)cc(OC)cc4O[C@@]23c2ccccc2)cc1
- Activity [11]: Not Active
- IC50 [2, 32]: > 10000 nM
- IC50 ([3]; hct-15): Not Active
- IC50 ([4]; mcf7): Not Active
- IC50 [5]: > 10000 nM
- IC50 [6]: > 10000 nM
- IC50 [7]: > 10000 nM
- IC50 ([8]; hepg2): Not Active

SMILES: CC(=O)NCCOCCOCCNC(=O)Cc1cc(=O)oc2cc(N(C)C)ccc12
- Activity [26]: Not Active
- Activity [27]: Not Active
- Activity [21]: inactive
- Activity [28]: Not Active

SMILES: CC(=O)O[C@@]12CO[C@@H]1C[C@H](O)[C@@]1(C)C(=O)[C@H](O)C3=C(C)[C@@H](OC(=O)[C@H](O)[C@@H](NC(=O)OC(C)(C)C)c4ccccc4)C[C@@](O)([C@@H](OC(=O)c4ccccc4)[C@H]21)C3(C)C.O.O.O [DOCETAXEL]
- IC50 ([2]; mcf7): Not Active
- IC50 [3, 31]: 13 nM
- IC50 ([4]; mcf7): Not Active
- IC50 [5]: 0.2 nM
- IC50 [6]: 0.5 nM
- IC50 [7]: 0.5 nM
- IC50 ([8]; hepg2): Not Active

SMILES: COC(=O)[C@H]1[C@@H](O)[C@@]2(O)c3c(OC)cc(O[C@@H]4O[C@@H]([C@H](O)CO)CO[C@H]4OC)cc3O[C@@]2(c2ccc(OC)cc2)[C@@H]1c1ccccc1 [SILVESTROL]
- IC50 [9]: 300 nM

SMILES: COc1ccc2c(c1)O[C@@]1(c3ccc(Br)cc3)[C@H](c3ccccc3)[C@@H](C(=O)NCCOCCOCCNC(=O)Cc3cc(=O)oc4cc(N(C)C)ccc34)[C@@H](O)[C@@]21O
- Activity [29]: Not Active
- IC50 [6]: 130 nM
- Activity [30]: Active
